Measurements reported in ChEMBL document CHEMBL4673305, “Azodyrecins A-C: Azoxides from a Soil-Derived Streptomyces Species” (J Nat Prod, 2020).
Activity calls are given as the source filed them. No cut-off for these calls is given here.

Tests used:
Staphylococcus aureus = experiment: Antimicrobial activity against Staphylococcus aureus 8325 assessed as reduction in microbial growth after 24 hrs by agar well diffusion assay; format: functional, organism-based
Outline: (§1)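 Agar well diffusion on Instant Ocean agar (3% Instant Ocean, 3.33 g/L casamino acids, 4 g/L glucose, 10 g/L agar) seeded with pathogen. Wells 4 mm in diameter, 32-38 mm apart, each got 30 µL of a 100 µg/100 µL MeOH solution. Medium and MeOH wells were controls; the positive control was sterile-filtered supernatant of tropodithietic acid-producing Phaeobacter inhibens DSM17395. Incubated 24 h at 25 °C; inhibition zone diameter measured.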

Vibrio anguillarum = experiment: Antimicrobial activity against Vibrio anguillarum 90-11-287 assessed as reduction in microbial growth after 24 hrs by agar well diffusion assay; format: functional, organism-based; outline: as §1
HL-60 = experiment: Cytotoxicity against human HL-60 cells assessed as reduction in cell viability after 48 hrs by AlamarBlue assay; format: functional, cell-based
Outline: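 HL-60 cells grown at 37 °C, 5% CO2, seeded at 2 x 10⁵ cells/mL. Compound in DMSO was dispensed acoustically at 10 concentrations (top 10 µM, 1:2 dilutions). After 48 h, AlamarBlue was added for a further 5 h and fluorescence read (ex 544/em 590 nm). DMSO-only wells served as maximal growth; medium-only wells gave background correction.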

[1] = Toxicity in Artemia salina assessed as mortality at 10 ug/ml after 24 hrs by Meyer method; conditions: at 10 µg/mL
Outline: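 Brine shrimp test after Meyer, modified. Artemia salina eggs were hatched in artificial seawater. Tubes held 30–40 nauplii in 4.95 mL seawater, plus 50 µL DMSO solution of compound (final 10 µg/mL). Elaiophylin was the positive control and DMSO alone the negative control. Mortality was scored after 24 h.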

Candida albicans = experiment: Antifungal activity against Candida albicans IBT 654.38 assessed as reduction in microbial growth after 16 to 24 hrs by agar well diffusion assay; format: functional, organism-based; conditions: time 16-24 hrs, in the assay text read “paper disk diffusion assay” for “agar well diffusion assay”
Outline: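 Disk diffusion: a glucose–peptone agar base layer (pH 4.8) was inoculated with the yeast. 6 mm paper disks carried 80 µg compound applied in CH2Cl2 and were dried under sterile conditions before placing. Incubated 28 °C for 16–24 h; inhibition zone diameter measured.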

Row | Structure (SMILES) | Activity (Staphylococcus aureus) | Activity (Vibrio anguillarum) | IC50 (HL-60; Homo sapiens, HL-60, 48 h, read-out: IC50) | mortality at 24 h, 10 ug/ml [1] | IC50 (HL-60; hl-60) | Activity (Candida albicans)
1 | COC(=O)[C@H](C)/N=[N+]([O-])/C=C/CCCCCCCCCC(C)C | inactive | inactive |  |  |  | 
2 | CCC(C)CCCCCCCCC/C=C\[N+]([O-])=N\[C@@H](C)C(=O)OC (some centres undefined) |  |  | 2.2 µM |  |  | 
3 | CC[C@@H]1[C@@H](C)O[C@@](O)([C@@H](C)[C@H](O)[C@H](C)[C@H]2OC(=O)/C=C/C=C/[C@H](C)[C@@H]([C@@H](C)[C@@H](O)[C@H](C)[C@@]3(O)C[C@@H](O[C@H]4C[C@H](O)[C@H](O)[C@H](C)O4)[C@H](CC)[C@@H](C)O3)OC(=O)/C=C/C=C/[C@@H]2C)C[C@H]1O[C@H]1C[C@H](O)[C@H](O)[C@H](C)O1 |  |  |  | 78% |  | 
4 | COC(=O)[C@H](C)/N=[N+]([O-])/C=C\CCCCCCCCCC(C)C | inactive | inactive |  | 100% | Nd(Unstable) | inactive
